Assay results from ChEMBL document CHEMBL4627246, “Pyroglutamide-Based P2X7 Receptor Antagonists Targeting Inflammatory Bowel Disease” (J Med Chem, 2020).

These compounds were tested against T1, P2X purinoceptor 7 (Homo sapiens) (UniProt Q99572) (assay: Inhibition of human P2X7 expressed in human HEK293 cells assessed as reduction in BzATP-stimulated TO-PRO-3 incorporation at 10 uM preincubated with compound and TO-PRO-3 for 15 mins prior to BzATP addition and measured after 1 hr by Fluo-3AM dye based flow cytometry relative to control).
T1 sequence (whole entry): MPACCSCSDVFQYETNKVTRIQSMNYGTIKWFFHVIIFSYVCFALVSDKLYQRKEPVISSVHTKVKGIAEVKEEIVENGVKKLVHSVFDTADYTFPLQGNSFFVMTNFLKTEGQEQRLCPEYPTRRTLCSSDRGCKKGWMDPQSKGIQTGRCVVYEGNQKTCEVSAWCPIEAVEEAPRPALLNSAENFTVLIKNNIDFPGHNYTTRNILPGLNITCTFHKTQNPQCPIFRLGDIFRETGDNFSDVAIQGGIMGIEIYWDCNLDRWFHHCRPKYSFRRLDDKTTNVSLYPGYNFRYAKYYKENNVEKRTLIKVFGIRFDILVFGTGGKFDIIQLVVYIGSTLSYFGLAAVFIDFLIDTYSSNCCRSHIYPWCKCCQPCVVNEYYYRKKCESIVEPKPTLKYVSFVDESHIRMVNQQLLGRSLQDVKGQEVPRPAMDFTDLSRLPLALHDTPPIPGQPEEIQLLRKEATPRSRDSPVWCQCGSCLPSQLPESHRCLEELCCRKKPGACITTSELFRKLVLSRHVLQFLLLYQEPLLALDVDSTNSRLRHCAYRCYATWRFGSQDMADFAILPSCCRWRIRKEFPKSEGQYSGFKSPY
Assay type: cell-based
Summary of the method: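 HEK-293 cells overexpressing human P2RX7 loaded with Fluo-3 AM, then incubated with TO-PRO-3 (large pore uptake) and propidium iodide (viability) plus compound (10⁻⁵ M single point) for 15 min before BzATP 100 µM. After 1 h, flow cytometry; percentage of Fluo-3/TO-PRO-3 double-positive cells calculated. Mean of n ≥ 2 with positive control.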

SMILES	inhibition
O=C1N[C@H](C(=O)NCc2ccc(Cl)cc2Cl)C/C1=C/NCc1ccc(Cl)cc1Cl	0%
O=C(NCC1CCCCC1)[C@@H]1CCC(=O)N1c1ccccc1	0%
CN1CCN(/C=C2\C[C@@H](C(=O)NCc3ccc(Cl)cc3Cl)N(c3cccs3)C2=O)CC1	49%
N#Cc1ccc(N2C(=O)CC[C@H]2C(=O)NCc2ccc(Cl)cc2Cl)cc1	0%
COc1ccc(N2C(=O)[C@@H]3C/C(=C\N(C)C)C(=O)N3C2N(C)C)cc1 (stereo partly specified)	0%
COc1ccc(CNC(=O)[C@@H]2CCC(=O)N2Cc2ccc(Cl)cc2Cl)c(OC)c1	0%
